From ChEMBL document CHEMBL1142898, “Synthesis and biological evaluation of benzoic acid derivatives as potent, orally active VLA-4 antagonists” (Bioorg Med Chem, 2007)
Values belong to the compound of their own block, whether it stands above or below them.

Key:
in vivo [1] = details: Sprague-Dawley, rat, 10 mg/kg
in vivo [2] = details: BALB/c, mouse, plasma, iv, 10 mg/kg
Mus musculus [3] = species on record: Mus musculus; details: in vivo, 10 mg/kg
physchem = details: octanol/water
Mus musculus [4] = experiment: Cmax in BALB/c mouse at 20 mg/kg, po normalized to 10 mg/kg after 15 mins; type: ADME, organism-based; parameters: dose 20 mg/kg, route oral; details: in vivo
[5] = AUC in Sprague-Dawley rat 10 mg/kg, po; type: ADME, organism-based; parameters: dose 10 mg/kg, route oral; details: plasma
How it was run: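 Male Sprague–Dawley rats, 6 weeks old, fasted 18 h, 3–4 per group. Oral dose 10 mg/5 ml/kg in 0.5% methylcellulose. Blood (0.4 ml) drawn at 0.25, 0.5, 1, 2 and 6 h. Plasma held at −20 °C, drug measured by LC/MS/MS, and PK parameters derived by non-compartmental analysis.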

in vivo [6] = details: Sprague-Dawley, rat, plasma, iv, 10 mg/kg
in vivo [7] = details: Sprague-Dawley, rat, plasma, 10 mg/kg
in vivo [8] = details: Sprague-Dawley, rat, blood, 10 mg/kg
in vivo [9] = details: BALB/c, mouse, 5 mg/kg
in vivo [10] = details: Sprague-Dawley, rat, 10 mg/kg; remark: listed apart in the source
Mus musculus [11] = experiment: AUC in BALB/c mouse at 20 mg/kg, po normalized to 10 mg/kg; type: ADME, organism-based, Plasma; details: in vivo
Mus musculus [12] = species on record: Mus musculus; details: in vivo, 5 mg/kg
Rattus norvegicus [13] = experiment: Cmax in Sprague-Dawley rat at 10 mg/kg, iv; details: in vivo
in vivo [14] = details: BALB/c, mouse, serum, 10 mg/kg
in vivo [15] = details: BALB/c, mouse, serum, 50 mg/kg
[16] = AUC in Beagle dog at 1 mg/kg, po; type: ADME, organism-based, Canis lupus familiaris; parameters: dose 1 mg/kg, route oral; details: plasma
in vivo [17] = details: BALB/c, mouse, 5 mg/kg; remark: listed apart in the source
[18] = AUC in BALB/c mouse at 10 mg/kg, po; type: ADME, organism-based; parameters: dose 10 mg/kg, route oral; details: plasma
in vivo [19] = details: beagle, dog, plasma, iv, 1 mg/kg
in vivo [20] = details: BALB/c, mouse, plasma, 10 mg/kg
Canis familiaris [21] = species on record: Canis familiaris; details: dog, in vivo, po, 1 mg/kg
Rattus norvegicus [22] = species on record: Rattus norvegicus; details: in vivo, 10 mg/kg
Mus musculus [23] = experiment: Cmax in BALB/c mouse at 10 mg/kg, po after 15 mins; type: ADME, organism-based; parameters: dose 10 mg/kg, route oral; details: in vivo
How it was run: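 Female BALB/c mice, 8 weeks old, 4 per group. Dosed orally at 10 mg/1 ml/kg in 0.5% CMC. Drug level estimated by adding serum (0.01–10% final) to a Eu-VCAM-1/Fc binding assay on CHO-K1 cells expressing human VLA-4.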

in vivo [24] = details: beagle, dog, 1 mg/kg
in vivo [25] = details: BALB/c, mouse, 10 mg/kg
Canis familiaris [26] = species on record: Canis familiaris; details: dog, in vivo, po, 1 mg/kg; remark: listed apart in the source
in vivo [27] = details: beagle, dog, po, 2 mg/kg

- Vd (in vivo [1]): 0.29 L/kg
- AUC (in vivo [2]): 5260 ng·h/mL
- Vdss (Mus musculus [3]): 0.67 L/kg
- logD (physchem): 1.64
- Cmax (Mus musculus [4]): 391 ng/mL
- AUC [5]: 5230 ng·h/mL
- AUC (in vivo [6]): 15600 ng·h/mL
- clearance (in vivo [7]): 11.3 mL/min/kg
- MRT (in vivo [8]): 2 h
- bioavailability (in vivo [9]): 21%
- bioavailability (in vivo [10]): 34%
- AUC (Mus musculus [11]): 1095 ng·h/mL
- MRT (Mus musculus [12]): 2.3 h
- Cmax (Rattus norvegicus [13]): 6700 ng/mL
- concentration at […] (in vivo [14]): 693 ng/mL
Structure (SMILES): Cc1cc(CC(=O)N2C[C@@H](F)C[C@H]2COc2ccc(C(=O)O)cc2)ccc1NC(=O)Nc1ccccc1Br

- logD (physchem): 2.17
- concentration at […] (in vivo [14]): 1880 ng/mL
Structure (SMILES): O=C(Nc1ccccc1Cl)Nc1ccc(CC(=O)N2C[C@@H](F)C[C@H]2COc2ccc(C(=O)O)cc2)cc1Br

- logD (physchem): 2.34
- concentration at […] (in vivo [14]): 2160 ng/mL
Structure (SMILES): O=C(Nc1ccc(CC(=O)N2C[C@@H](F)C[C@H]2COc2ccc(C(=O)O)cc2)cc1Cl)Nc1ccccc1Br

- logD (physchem): 1.69
- concentration at […] (in vivo [14]): 472 ng/mL
Structure (SMILES): Cc1cc(CC(=O)N2C[C@@H](F)C[C@H]2COc2ccc(C(=O)O)cc2)ccc1NC(=O)Nc1ccccc1Cl

- logD (physchem): 1.87
- concentration at 0.5 h (in vivo [15]): 142 ng/mL
Structure (SMILES): COc1cc(CC(=O)N2C[C@@H](F)C[C@H]2COc2ccc(C(=O)O)cc2)ccc1NC(=O)Nc1ccccc1Cl

Structure (SMILES): Cc1ccccc1NC(=O)Nc1ccc(CC(=O)N2C[C@@H](F)C[C@H]2COc2ccc(C(=O)O)cc2)cc1Cl
- Vd (in vivo [1]): 0.24 L/kg
- AUC [16]: 3120 ng·h/mL
- MRT (in vivo [17]): 1.2 h
- AUC [18]: 2540 ng·h/mL
- AUC (in vivo [19]): 5680 ng·h/mL
- AUC (in vivo [2]): 8900 ng·h/mL
- clearance (in vivo [20]): 18.5 mL/min/kg
- Vdss (Canis familiaris [21]): 0.14 L/kg
- clearance (Rattus norvegicus [22]): 5.2 mL/min/kg
- logD (physchem): 1.61
- Cmax (Mus musculus [23]): 2250 ng/mL
- AUC [5]: 11500 ng·h/mL
- MRT (in vivo [24]): 1.6 h
- AUC (in vivo [6]): 31900 ng·h/mL
- Vd (in vivo [25]): 0.33 L/kg
- MRT (in vivo [8]): 1.7 h
- Cmax (Canis familiaris [26]): 2370 ng/mL
- bioavailability (in vivo [9]): 28%
- bioavailability (in vivo [10]): 36%
- bioavailability (in vivo [27]): 55%
- Cmax (Rattus norvegicus [13]): 13000 ng/mL
- concentration at […] (in vivo [14]): 3660 ng/mL

- logD (physchem): 1.09
- concentration at […] (in vivo [14]): 368 ng/mL
Structure (SMILES): Cc1ccccc1NC(=O)Nc1ccc(CC(=O)N2C[C@@H](F)C[C@H]2COc2ccc(C(=O)O)cc2)cc1C
